From ChEMBL document CHEMBL1629612, “Characterization and sequence analysis of extended-spectrum-{beta}-lactamase-encoding genes from Escherichia coli, Klebsiella pneumoniae, and Proteus mirabilis isolates collected during tigecycline phase 3 clinical trials” (2009)
≈ marks a conversion by molar mass, not a printed value.

Key:
Type in all cases: functional
Escherichia coli [1] = assay: Antimicrobial activity against Escherichia coli expressing beta-lactamase AmpC and extended-spectrum beta-lactamase by Etest
In short: (§1)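 Clinical isolates from tigecycline phase 3 trials were received as frozen primary cultures. Serial isolates from one patient were riboprinted, and only the first of identical strains was kept. β-Lactamase genes were assigned by PCR. ESBL confirmation used Etest ESBL strips carrying ceftazidime or cefotaxime, alone and combined with clavulanic acid, following the strip maker's instructions.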

Escherichia coli [2] = assay: Antimicrobial activity against Escherichia coli expressing beta-lactamase AmpC by Etest; in short: as §1
Klebsiella pneumoniae [3] = assay: Antimicrobial activity against Klebsiella pneumoniae expressing beta-lactamase CTX by Etest based on multiple determinants
In short: (§2)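 Clinical isolates from tigecycline phase 3 trials were received as frozen primary cultures. Repeat isolates from one patient were riboprinted, and only the first of identical strains was kept. β-lactamase genes were assigned by PCR against control strains, plus isoelectric focusing. ESBL confirmation used Etest ESBL strips carrying ceftazidime or cefotaxime with clavulanic acid, read per the manufacturer's instructions.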

Escherichia coli [4] = assay: Antimicrobial activity against Escherichia coli expressing beta-lactamase CTX and SHV by Etest; in short: as §1
Escherichia coli [5] = assay: Antimicrobial activity against Escherichia coli expressing beta-lactamase CTX by Etest based on multiple determinants; in short: as §1
Escherichia coli [6] = assay: Antimicrobial activity against Escherichia coli extended-spectrum beta-lactamase producing isolate by Etest; in short: as §1
Klebsiella pneumoniae [7] = assay: Antimicrobial activity against Klebsiella pneumoniae extended-spectrum beta-lactamase producing isolate by Etest; in short: as §2
Proteus mirabilis [8] = assay: Antimicrobial activity against Proteus mirabilis extended-spectrum beta-lactamase producing isolate by Etest; in short: as §2
Escherichia coli [9] = assay: Antimicrobial activity against Escherichia coli expressing beta-lactamase SHV by Etest; in short: as §1
Escherichia coli [10] = assay: Antimicrobial activity against Escherichia coli expressing beta-lactamase CTX by Etest based on single determinant; in short: as §1
Klebsiella pneumoniae [11] = assay: Antimicrobial activity against Klebsiella pneumoniae expressing beta-lactamase SHV by Etest based on single determinant; in short: as §2
Klebsiella pneumoniae [12] = assay: Antimicrobial activity against Klebsiella pneumoniae expressing beta-lactamase SHV by Etest based on multiple determinants; in short: as §2
Klebsiella pneumoniae [13] = assay: Antimicrobial activity against Klebsiella pneumoniae expressing beta-lactamase CTX by Etest based on single determinant; in short: as §2
Klebsiella pneumoniae [14] = assay: Antimicrobial activity against Klebsiella pneumoniae expressing beta-lactamase SHV and CTX by Etest; in short: as §2
Klebsiella pneumoniae [15] = assay: Antimicrobial activity against Klebsiella pneumoniae expressing extended-spectrum beta-lactamase and beta-lactamase AmpC by Etest; in short: as §1
Klebsiella pneumoniae [16] = assay: Antimicrobial activity against Klebsiella pneumoniae expressing beta-lactamase DHA by Etest; in short: as §1
Proteus mirabilis [17] = assay: Antimicrobial activity against Proteus mirabilis expressing extended-spectrum beta-lactamase by Etest based on single determinant; in short: as §2
Proteus mirabilis [18] = assay: Antimicrobial activity against Proteus mirabilis expressing extended-spectrum beta-lactamase by Etest based on multiple determinants; in short: as §2
Proteus mirabilis [19] = assay: Antimicrobial activity against Proteus mirabilis expressing beta-lactamase AmpC by Etest; in short: as §2

SMILES	MIC50 (Escherichia coli [1]) [µg/mL]	MIC90 (Escherichia coli [1]) [µg/mL]	MIC (Escherichia coli [2]) [µg/mL]	MIC50 (Klebsiella pneumoniae [3]) [µg/mL]	MIC90 (Klebsiella pneumoniae [3]) [µg/mL]	MIC50 (Escherichia coli [4]) [µg/mL]	MIC90 (Escherichia coli [4]) [µg/mL]	MIC50 (Escherichia coli [5]) [µg/mL]	MIC90 (Escherichia coli [5]) [µg/mL]	MIC50 (Escherichia coli [6]) [µg/mL]	MIC90 (Escherichia coli [6]) [µg/mL]	MIC50 (Klebsiella pneumoniae [7]) [µg/mL]	MIC90 (Klebsiella pneumoniae [7]) [µg/mL]	MIC50 (Proteus mirabilis [8]) [µg/mL]	MIC90 (Proteus mirabilis [8]) [µg/mL]	MIC (Escherichia coli [9]) [µg/mL]	MIC50 (Escherichia coli [10]) [µg/mL]	MIC90 (Escherichia coli [10]) [µg/mL]	MIC50 (Klebsiella pneumoniae [11]) [µg/mL]	MIC90 (Klebsiella pneumoniae [11]) [µg/mL]	other results
CN(C)c1ccc(O)c2c1C[C@H]1C[C@H]3[C@H](N(C)C)C(O)=C(C(N)=O)C(=O)[C@@]3(O)C(O)=C1C2=O [MINOCYCLINE]	4 (≈ 8.74 µM)	> 64	1 (≈ 2.19 µM)	4 (≈ 8.74 µM)	16 (≈ 35 µM)	4 (≈ 8.74 µM)	16 (≈ 35 µM)	4 (≈ 8.74 µM)	32 (≈ 69.9 µM)	4 (≈ 8.74 µM)	32 (≈ 69.9 µM)	4 (≈ 8.74 µM)	64 (≈ 140 µM)	64 (≈ 140 µM)	> 64	2 (≈ 4.37 µM)	4 (≈ 8.74 µM)	32 (≈ 69.9 µM)	4 (≈ 8.74 µM)	64 (≈ 140 µM)	MIC (Klebsiella pneumoniae [12]): 2 µg/mL (≈ 4.37 µM); MIC50 (Klebsiella pneumoniae [13]): 4 µg/mL (≈ 8.74 µM); MIC90 (Klebsiella pneumoniae [13]): 32 µg/mL (≈ 69.9 µM); MIC50 (Klebsiella pneumoniae [14]): 8 µg/mL (≈ 17.5 µM); MIC90 (Klebsiella pneumoniae [14]): 64 µg/mL (≈ 140 µM); MIC (Klebsiella pneumoniae [15]): 4 µg/mL (≈ 8.74 µM); MIC (Klebsiella pneumoniae [16]): 4 µg/mL (≈ 8.74 µM); MIC (Proteus mirabilis [17]): 16 µg/mL (≈ 35 µM); MIC (Proteus mirabilis [18]): 16 µg/mL (≈ 35 µM); MIC (Proteus mirabilis [19]): 16 µg/mL (≈ 35 µM)
CN(C)c1cc(NC(=O)CNC(C)(C)C)c(O)c2c1C[C@H]1C[C@H]3[C@H](N(C)C)C(O)=C(C(N)=O)C(=O)[C@@]3(O)C(O)=C1C2=O [TIGECYCLINE]	0.25 (≈ 0.427 µM)	0.5 (≈ 0.854 µM)	0.25 (≈ 0.427 µM)	0.5 (≈ 0.854 µM)	1 (≈ 1.71 µM)	0.25 (≈ 0.427 µM)	0.5 (≈ 0.854 µM)	0.5 (≈ 0.854 µM)	0.5 (≈ 0.854 µM)	0.25 (≈ 0.427 µM)	0.5 (≈ 0.854 µM)	0.5 (≈ 0.854 µM)	2 (≈ 3.41 µM)	2 (≈ 3.41 µM)	16 (≈ 27.3 µM)	0.12 (≈ 0.205 µM)	0.25 (≈ 0.427 µM)	0.5 (≈ 0.854 µM)	0.5 (≈ 0.854 µM)	1 (≈ 1.71 µM)	MIC (Escherichia coli [4]): 0.25 µg/mL (≈ 0.427 µM); MIC (Klebsiella pneumoniae [12]): 0.5 µg/mL (≈ 0.854 µM); MIC50 (Klebsiella pneumoniae [13]): 1 µg/mL (≈ 1.71 µM); MIC90 (Klebsiella pneumoniae [13]): 2 µg/mL (≈ 3.41 µM); MIC50 (Klebsiella pneumoniae [14]): 0.5 µg/mL (≈ 0.854 µM); MIC90 (Klebsiella pneumoniae [14]): 2 µg/mL (≈ 3.41 µM); MIC (Klebsiella pneumoniae [15]): 0.5 µg/mL (≈ 0.854 µM); MIC (Klebsiella pneumoniae [16]): 0.5 µg/mL (≈ 0.854 µM); MIC (Proteus mirabilis [17]): 2 µg/mL (≈ 3.41 µM); MIC (Proteus mirabilis [18]): 0.5 µg/mL (≈ 0.854 µM); MIC (Proteus mirabilis [19]): 2 µg/mL (≈ 3.41 µM)
NC[C@H]1O[C@H](O[C@H]2[C@H](O)[C@@H](O[C@H]3O[C@H](CO)[C@@H](O)[C@H](N)[C@H]3O)[C@H](N)C[C@@H]2N)[C@H](N)C[C@@H]1O [TOBRAMYCIN]	16 (≈ 34.2 µM)	> 32	1 (≈ 2.14 µM)	32 (≈ 68.4 µM)	> 32	32 (≈ 68.4 µM)	> 32	32 (≈ 68.4 µM)	> 32	32 (≈ 68.4 µM)	> 32	32 (≈ 68.4 µM)	> 32	8 (≈ 17.1 µM)	> 32	0.25 (≈ 0.535 µM)	32 (≈ 68.4 µM)	> 32	16 (≈ 34.2 µM)	> 32	MIC (Klebsiella pneumoniae [12]): 0.5 µg/mL (≈ 1.07 µM); MIC50 (Klebsiella pneumoniae [13]): 16 µg/mL (≈ 34.2 µM); MIC90 (Klebsiella pneumoniae [13]): > 32 µg/mL; MIC50 (Klebsiella pneumoniae [14]): 32 µg/mL (≈ 68.4 µM); MIC90 (Klebsiella pneumoniae [14]): > 32 µg/mL; MIC (Klebsiella pneumoniae [15]): 0.25 µg/mL (≈ 0.535 µM); MIC (Klebsiella pneumoniae [16]): 16 µg/mL (≈ 34.2 µM); MIC (Proteus mirabilis [17]): 0.5 µg/mL (≈ 1.07 µM); MIC (Proteus mirabilis [18]): 4 µg/mL (≈ 8.56 µM); MIC (Proteus mirabilis [19]): 4 µg/mL (≈ 8.56 µM)
